Experiments:
[1] = target: CYP2D6 (Homo sapiens, UniProt P10635); experiment: Inhibition of CYP2D6 at 1 uM; format: ADME
Method in brief: (§1)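 Compounds were incubated at 37 ± 0.5 °C with agitation with human recombinant CYP isoforms, isoform-selective fluorescent substrates and an NADPH-generating system.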

[2] = target: CYP3A4 (Homo sapiens, UniProt P08684); experiment: Inhibition of CYP3A4 at 1 uM; format: ADME; method in brief: as §1
[3] = target: Histamine H3 receptor (Homo sapiens, UniProt Q9Y5N1); experiment: Displacement of [125I]Iodoproxyfan from recombinant human histamine H3 receptor expressed in HEK293 cells after 60 mins; format: cell-based
[4] = target: CYP2C9 (Homo sapiens, UniProt P11712); experiment: Inhibition of CYP2C9 at 1 uM; format: ADME; method in brief: as §1
[5] = target: Cytochrome P450 2C9 (Homo sapiens, UniProt P11712); experiment: Inhibition of CYP2C9; format: ADME; method in brief: as §1
[6] = target: Cytochrome P450 3A4 (Homo sapiens, UniProt P08684); experiment: Inhibition of CYP3A4; format: ADME; method in brief: as §1
[7] = target: Cytochrome P450 2D6 (Homo sapiens, UniProt P10635); experiment: Inhibition of CYP2D6; format: ADME; method in brief: as §1
[8] = system: Mus musculus; experiment: Inverse agonist activity at histamine H3 receptor in po dosed Swiss mouse assessed as brain N-tele-methylhistamine level measured after 90 mins by enzyme immunoassay; format: functional; conditions: 1.5 h
Method in brief: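 Compounds were given orally to at least 6 male Swiss mice per dose. Brain N-tele-methylhistamine was measured by enzyme immunoassay 90 min after dosing. Intrinsic activity was scaled to ciproxifan as the reference full inverse agonist. ED50 is given as mean ± SEM.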

[9] = target: Histamine H3 receptor (Mus musculus, UniProt P58406); experiment: Displacement of [125I]Iodoproxyfan from mouse brain cortex histamine H3 receptor after 60 mins; format: tissue-based
Method in brief: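 Competition binding used [125I]-iodoproxyfan against human recombinant H3R and native mouse brain cortex H3R. Ki values are means of at least two experiments run in duplicate or triplicate, reported as mean ± SEM.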

[10] = target: T1, hERG (KCNH2) (Homo sapiens, UniProt Q12809); experiment: Inhibition of human ERG expressed in HEK293 cells at 10 uM by patch clamp assay; format: cell-based; conditions: HEK293 cells expressing human ERG
[11] = target: T1, hERG (KCNH2); experiment: Inhibition of human ERG expressed in HEK293 cells at 1 uM by patch clamp assay; format: cell-based; conditions: HEK293 cells expressing human ERG
[12] = Ratio of AUC (0 to 8 hrs) in Swiss mouse brain to AUC (0 to 8 hrs) in Swiss mouse plasma at 10 mg/kg, po by LC-MS/MS; format: ADME, organism-based; set-up: dose 10 mg/kg, route oral; conditions: brain and plasma, read-out: Ratio AUC
Method in brief: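 Male Swiss mice given single 10 mg/kg oral dose; plasma and brain tissue sampled over 0–8 h and drug quantified by LC-MS/MS; AUC0-8h computed for each matrix, ratio brain to plasma; mean ± SEM of 3 mice.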

[13] = system: Liver microsomes; experiment: Metabolic stability in human liver microsomes at 100 nM upto 250 mins by LC-MS/MS; format: ADME, Microsome; conditions: 0.1 µM
Method in brief: (§2)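 Compound at 100 nM was incubated with pooled human or mouse liver microsomes (0.5 mg/mL protein) plus NADP. Remaining compound was followed over time by LC-MS/MS.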

[14] = AUC (0 to 8 hrs) in Swiss mouse plasma at 10 mg/kg, po by LC-MS/MS; format: ADME, organism-based; set-up: time < 8 hr, dose 10 mg/kg, route oral
Method in brief: (§3)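 Male Swiss mice received a single 10 mg/kg oral dose. Compound was quantified in plasma and brain tissue by LC-MS/MS over 8 h, and AUC0-8h was derived. Data are mean ± SEM of 3 mice.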

[15] = system: Liver; experiment: Metabolic stability in mouse liver microsomes at 100 nM upto 250 mins by LC-MS/MS; format: ADME, Microsome; conditions: 0.1 µM; method in brief: as §2
[16] = AUC (0 to 8 hrs) in Swiss mouse brain at 10 mg/kg, po by LC-MS/MS; format: ADME, organism-based; set-up: time < 8 hr, dose 10 mg/kg, route oral; method in brief: as §3
[17] = AUC (0 to 3 hrs) in Swiss mouse brain at 10 mg/kg, po by LC-MS/MS; format: ADME, organism-based; set-up: time < 3 hr, dose 10 mg/kg, route oral
[18] = Tmax in Swiss mouse plasma at 10 mg/kg, po by LC-MS/MS; format: ADME, organism-based; set-up: dose 10 mg/kg, route oral
[19] = Tmax in Swiss mouse brain at 10 mg/kg, po by LC-MS/MS; format: ADME, organism-based; set-up: dose 10 mg/kg, route oral
[20] = AUC (0 to 3 hrs) in Swiss mouse plasma at 10 mg/kg, po by LC-MS/MS; format: ADME, organism-based; set-up: time < 3 hr, dose 10 mg/kg, route oral

Histamine H3 receptor (Mus musculus, UniProt P58406), sequence (P58406 whole entry): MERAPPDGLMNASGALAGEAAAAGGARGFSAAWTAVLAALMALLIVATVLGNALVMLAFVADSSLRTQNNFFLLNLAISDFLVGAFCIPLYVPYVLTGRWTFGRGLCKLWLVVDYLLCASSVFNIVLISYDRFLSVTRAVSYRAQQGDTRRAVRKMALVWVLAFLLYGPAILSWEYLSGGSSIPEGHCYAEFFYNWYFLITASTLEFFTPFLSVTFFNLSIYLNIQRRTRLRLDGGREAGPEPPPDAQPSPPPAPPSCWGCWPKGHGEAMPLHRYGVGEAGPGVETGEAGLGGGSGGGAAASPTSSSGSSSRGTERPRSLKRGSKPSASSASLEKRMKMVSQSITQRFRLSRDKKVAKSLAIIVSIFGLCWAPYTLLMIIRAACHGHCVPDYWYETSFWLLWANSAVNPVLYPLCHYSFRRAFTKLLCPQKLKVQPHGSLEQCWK
CYP2D6, sequence (P10635 whole entry, canonical isoform): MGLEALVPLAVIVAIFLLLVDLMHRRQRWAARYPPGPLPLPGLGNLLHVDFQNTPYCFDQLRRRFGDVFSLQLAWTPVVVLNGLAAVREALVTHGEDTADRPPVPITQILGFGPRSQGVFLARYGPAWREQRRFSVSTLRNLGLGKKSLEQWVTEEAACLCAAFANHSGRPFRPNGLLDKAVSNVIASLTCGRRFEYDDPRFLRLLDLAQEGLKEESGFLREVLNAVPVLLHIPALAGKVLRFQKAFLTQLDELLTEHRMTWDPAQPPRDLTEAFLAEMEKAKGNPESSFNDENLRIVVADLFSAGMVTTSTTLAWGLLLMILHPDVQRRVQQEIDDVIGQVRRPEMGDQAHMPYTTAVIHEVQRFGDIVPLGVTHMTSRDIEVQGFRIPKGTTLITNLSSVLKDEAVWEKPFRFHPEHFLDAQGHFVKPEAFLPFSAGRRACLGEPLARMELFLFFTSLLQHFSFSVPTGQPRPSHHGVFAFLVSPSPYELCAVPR
Cytochrome P450 2D6, sequence (P10635 whole entry): as the sequence (P10635 whole entry, canonical isoform) above
Cytochrome P450 3A4, sequence (P08684 whole entry): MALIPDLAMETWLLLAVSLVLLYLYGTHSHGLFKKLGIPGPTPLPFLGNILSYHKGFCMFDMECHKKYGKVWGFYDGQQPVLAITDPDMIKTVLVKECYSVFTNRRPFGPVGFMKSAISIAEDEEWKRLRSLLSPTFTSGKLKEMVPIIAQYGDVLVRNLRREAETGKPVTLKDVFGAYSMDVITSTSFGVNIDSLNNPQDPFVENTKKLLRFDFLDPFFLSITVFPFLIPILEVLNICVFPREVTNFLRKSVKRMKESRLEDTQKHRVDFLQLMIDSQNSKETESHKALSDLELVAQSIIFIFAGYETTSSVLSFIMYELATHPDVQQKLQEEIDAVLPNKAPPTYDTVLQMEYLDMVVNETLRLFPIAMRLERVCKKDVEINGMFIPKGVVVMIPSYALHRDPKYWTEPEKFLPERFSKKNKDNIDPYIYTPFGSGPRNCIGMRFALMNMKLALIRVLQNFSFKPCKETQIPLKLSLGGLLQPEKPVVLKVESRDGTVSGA
CYP3A4, sequence (P08684 whole entry): as above
Cytochrome P450 2C9, sequence (P11712 whole entry): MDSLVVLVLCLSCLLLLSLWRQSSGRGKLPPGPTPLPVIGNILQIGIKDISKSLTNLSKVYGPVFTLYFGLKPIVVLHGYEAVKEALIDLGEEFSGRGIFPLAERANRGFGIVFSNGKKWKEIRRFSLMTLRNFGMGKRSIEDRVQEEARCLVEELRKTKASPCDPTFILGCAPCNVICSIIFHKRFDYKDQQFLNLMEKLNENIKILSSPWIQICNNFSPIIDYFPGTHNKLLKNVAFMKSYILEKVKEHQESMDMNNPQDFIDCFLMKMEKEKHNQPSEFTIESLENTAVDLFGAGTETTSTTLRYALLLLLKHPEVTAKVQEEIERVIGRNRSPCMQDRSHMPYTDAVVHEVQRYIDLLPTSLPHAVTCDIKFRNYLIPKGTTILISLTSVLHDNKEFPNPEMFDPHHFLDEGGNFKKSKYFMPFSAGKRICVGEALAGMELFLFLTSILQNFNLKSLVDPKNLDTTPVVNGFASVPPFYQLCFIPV
CYP2C9, sequence (P11712 whole entry): as above
T1 sequence (Q12809 whole entry): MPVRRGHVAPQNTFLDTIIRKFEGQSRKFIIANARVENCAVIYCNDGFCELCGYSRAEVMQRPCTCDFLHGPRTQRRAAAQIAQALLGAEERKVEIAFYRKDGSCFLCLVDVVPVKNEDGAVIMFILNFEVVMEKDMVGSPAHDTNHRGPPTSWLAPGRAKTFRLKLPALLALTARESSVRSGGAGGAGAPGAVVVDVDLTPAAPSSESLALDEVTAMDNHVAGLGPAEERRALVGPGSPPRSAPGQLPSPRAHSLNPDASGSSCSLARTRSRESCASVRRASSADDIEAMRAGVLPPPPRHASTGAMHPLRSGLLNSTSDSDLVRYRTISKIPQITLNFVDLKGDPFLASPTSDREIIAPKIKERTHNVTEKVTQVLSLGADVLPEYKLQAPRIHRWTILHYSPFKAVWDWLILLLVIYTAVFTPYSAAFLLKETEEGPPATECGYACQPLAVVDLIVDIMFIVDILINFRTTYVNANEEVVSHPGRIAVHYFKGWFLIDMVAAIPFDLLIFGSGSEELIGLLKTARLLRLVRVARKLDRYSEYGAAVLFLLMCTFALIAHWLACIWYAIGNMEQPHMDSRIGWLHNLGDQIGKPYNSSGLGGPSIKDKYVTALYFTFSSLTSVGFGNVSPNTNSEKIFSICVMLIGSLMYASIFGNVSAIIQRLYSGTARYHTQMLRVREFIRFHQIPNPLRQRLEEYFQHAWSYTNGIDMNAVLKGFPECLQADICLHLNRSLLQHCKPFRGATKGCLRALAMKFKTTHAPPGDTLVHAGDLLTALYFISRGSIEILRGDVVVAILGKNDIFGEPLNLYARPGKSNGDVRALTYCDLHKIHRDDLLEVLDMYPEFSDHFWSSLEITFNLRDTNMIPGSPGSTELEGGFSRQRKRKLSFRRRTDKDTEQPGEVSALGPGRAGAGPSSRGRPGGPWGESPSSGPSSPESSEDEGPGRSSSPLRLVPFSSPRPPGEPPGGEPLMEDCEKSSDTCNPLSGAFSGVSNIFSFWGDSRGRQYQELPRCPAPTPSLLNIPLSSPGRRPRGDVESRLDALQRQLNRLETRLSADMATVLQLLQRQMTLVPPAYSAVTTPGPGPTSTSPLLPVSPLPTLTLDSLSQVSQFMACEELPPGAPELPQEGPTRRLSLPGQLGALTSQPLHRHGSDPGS
Histamine H3 receptor (Homo sapiens, UniProt Q9Y5N1), sequence (Q9Y5N1 whole entry): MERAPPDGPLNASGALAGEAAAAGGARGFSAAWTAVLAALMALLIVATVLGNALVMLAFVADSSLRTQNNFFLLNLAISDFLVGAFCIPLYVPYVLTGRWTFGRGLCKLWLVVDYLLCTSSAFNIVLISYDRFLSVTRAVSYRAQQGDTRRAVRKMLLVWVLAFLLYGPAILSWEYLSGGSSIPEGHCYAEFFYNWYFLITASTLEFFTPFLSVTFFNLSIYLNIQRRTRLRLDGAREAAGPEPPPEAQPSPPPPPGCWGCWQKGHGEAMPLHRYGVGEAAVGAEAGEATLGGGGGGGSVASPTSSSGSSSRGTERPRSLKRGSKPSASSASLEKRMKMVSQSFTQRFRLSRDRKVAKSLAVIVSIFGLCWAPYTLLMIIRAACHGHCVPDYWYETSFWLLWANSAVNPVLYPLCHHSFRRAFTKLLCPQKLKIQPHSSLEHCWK

Row | SMILES | inhibition at 1 µM [1] | inhibition at 1 µM [2] | Ki [3] | inhibition at 1 µM [4] | IC50 [5] | Ki [9] | also measured
1 | O=C1CCC(c2ccc(OCCCN3CCCCC3)cc2)CC1 | 3.8% | 4.1% | 1.7 nM | 21.4% |  |  | 
2 | CN(C)[C@H]1CC[C@@H](c2ccc(OCCCN3CCCCC3)cc2)CC1 |  |  |  |  | 11300 nM | 0.28 nM | IC50 [6]: 50000 nM; IC50 [7]: > 100000 nM; ED50 [8]: 3.7 mg/kg
3 | CN(C)[C@H]1CC[C@H](c2ccc(OCCCN3CCCCC3)cc2)CC1 |  |  |  |  | 40700 nM | 0.52 nM | IC50 [6]: 42600 nM; IC50 [7]: > 100000 nM; ED50 [8]: 3.7 mg/kg
4 | c1cc([C@H]2CC[C@@H](N3CCCC3)CC2)ccc1OCCCN1CCCCC1 |  |  | 0.33 nM |  | 22300 nM | 1 nM | IC50 [6]: 41700 nM; IC50 [7]: > 100000 nM; inhibition at 10 µM [10]: 15%; inhibition at 1 µM [11]: 11%
5 | c1cc([C@H]2CC[C@H](N3CCCC3)CC2)ccc1OCCCN1CCCCC1 |  |  | 0.25 nM |  | 15300 nM | 0.33 nM | IC50 [7]: > 100000 nM; inhibition at 10 µM [10]: 22%; ED50 [8]: 3 mg/kg; inhibition at 1 µM [11]: 14%
6 | CN1CCN([C@H]2CC[C@@H](c3ccc(OCCCN4CCCCC4)cc3)CC2)CC1 |  |  | 0.92 nM |  |  |  | 
7 | CN1CCN([C@H]2CC[C@H](c3ccc(OCCCN4CCCCC4)cc3)CC2)CC1 | 3.4% | 20.9% | 0.32 nM | 3.4% |  | 2.3 nM | 
8 | c1ccc2c(c1)CN([C@H]1CC[C@@H](c3ccc(OCCCN4CCCCC4)cc3)CC1)C2 |  |  | 0.41 nM |  |  |  | 
9 | c1ccc2c(c1)CN([C@H]1CC[C@H](c3ccc(OCCCN4CCCCC4)cc3)CC1)C2 | 21.9% | 8.9% | 0.17 nM | 25.1% |  | 1.4 nM | 
10 | c1ccc(CN[C@H]2CC[C@@H](c3ccc(OCCCN4CCCCC4)cc3)CC2)cc1 |  |  | 0.29 nM |  |  |  | 
11 | c1ccc(CN[C@H]2CC[C@H](c3ccc(OCCCN4CCCCC4)cc3)CC2)cc1 | 20% | 39.9% | 0.26 nM | 47.8% | 1000 nM | 2.1 nM | 
12 | CCCCN[C@H]1CC[C@@H](c2ccc(OCCCN3CCCCC3)cc2)CC1 | 2.9% | 25.4% | 0.53 nM | 53.9% | 1000 nM |  | 
13 | CCCCN[C@H]1CC[C@H](c2ccc(OCCCN3CCCCC3)cc2)CC1 | -8.9% | 26.6% | 0.64 nM | 54.7% | 1000 nM |  | 
14 | CN[C@H]1CC[C@H](c2ccc(OCCCN3CCCCC3)cc2)CC1 |  |  | 3.2 nM |  |  |  | 
15 | CN([C@H]1CC[C@H](c2ccc(OCCCN3CCCCC3)cc2)CC1)S(=O)(=O)c1ccccc1 |  |  | 5.5 nM |  |  |  | 
16 | c1cc(OCCCN2CCCCC2)ccc1CN1CCCCC1 [JNJ-5207852] |  |  |  |  |  |  | AUC(0-t) at 3 h [17]: 1100 ng·h/mL; Tmax [18]: 0.5 h; Tmax [19]: 3 h; AUC(0-t) at 3 h [20]: 1040 ng·h/mL

The next lines start with results.

Row | inhibition at 1 µM [1] | inhibition at 1 µM [2] | Ki [3] | inhibition at 1 µM [4] | IC50 [5] | Ki [9] | SMILES | also measured
17 |  |  | 0.34 nM |  |  |  | c1cc([C@H]2CC[C@@H](N3CCC3)CC2)ccc1OCCCN1CCCCC1 | 
18 | 0.8% | 4.2% | 0.25 nM | -12.1% |  | 1.6 nM | c1cc([C@H]2CC[C@H](N3CCC3)CC2)ccc1OCCCN1CCCCC1 | inhibition at 10 µM [10]: 41%; ED50 [8]: 2.8 mg/kg
19 | 1.4% | 5.2% | 0.64 nM | 33.5% |  | 1 nM | c1cc([C@H]2CC[C@H](N3CCCCC3)CC2)ccc1OCCCN1CCCCC1 | ED50 [8]: 4.2 mg/kg; inhibition at 1 µM [11]: 42%
20 | -7.8% | 26.1% | 0.56 nM | 52.9% |  |  | CC1CCN([C@H]2CC[C@@H](c3ccc(OCCCN4CCCCC4)cc3)CC2)CC1 | 
21 |  |  | 0.67 nM |  |  |  | c1cc([C@H]2CC[C@@H](N3CCOCC3)CC2)ccc1OCCCN1CCCCC1 | 
22 |  |  | 0.41 nM |  | 44000 nM | 1.6 nM | c1cc([C@H]2CC[C@H](N3CCOCC3)CC2)ccc1OCCCN1CCCCC1 | Kp [12]: 7.4; Stability [13]: Stable; IC50 [6]: 66200 nM; IC50 [7]: > 100000 nM; AUC(0-t) at 8 h [14]: 2110 ng·h/mL; Stability [15]: Stable; inhibition at 10 µM [10]: 34%; ED50 [8]: 1.3 mg/kg; AUC(0-t) at 8 h [16]: 15600 ng·h/mL
23 |  |  | 0.92 nM |  |  |  | OC1CCN([C@H]2CC[C@@H](c3ccc(OCCCN4CCCCC4)cc3)CC2)CC1 | 
24 | 15.7% | 3.3% | 0.57 nM | 3.4% |  |  | OC1CCN([C@H]2CC[C@H](c3ccc(OCCCN4CCCCC4)cc3)CC2)CC1 | 

From ChEMBL document CHEMBL1821619 (Bioorg Med Chem Lett, 2011)
